Here are results for two compounds from ChEMBL document CHEMBL1121797, “Studies on chiral interactions of 1-(2,5-dimethoxy-4-methylphenyl)-2-aminopropane and the corresponding N-hydroxy metabolites with cytochrome P-450” (J Med Chem, 1981).

In data set [1] the target is T1, Cytochrome P450 2C19 (Homo sapiens, UniProt P33261). The experiment in a line: Apparent binding affinity of compound (10.8-60.0 uM) in Cytochrome P450 binding. Format: ADME, Oryctolagus cuniculus. The settings on record: read-out: Ks.
T1 sequence (P33261 whole entry): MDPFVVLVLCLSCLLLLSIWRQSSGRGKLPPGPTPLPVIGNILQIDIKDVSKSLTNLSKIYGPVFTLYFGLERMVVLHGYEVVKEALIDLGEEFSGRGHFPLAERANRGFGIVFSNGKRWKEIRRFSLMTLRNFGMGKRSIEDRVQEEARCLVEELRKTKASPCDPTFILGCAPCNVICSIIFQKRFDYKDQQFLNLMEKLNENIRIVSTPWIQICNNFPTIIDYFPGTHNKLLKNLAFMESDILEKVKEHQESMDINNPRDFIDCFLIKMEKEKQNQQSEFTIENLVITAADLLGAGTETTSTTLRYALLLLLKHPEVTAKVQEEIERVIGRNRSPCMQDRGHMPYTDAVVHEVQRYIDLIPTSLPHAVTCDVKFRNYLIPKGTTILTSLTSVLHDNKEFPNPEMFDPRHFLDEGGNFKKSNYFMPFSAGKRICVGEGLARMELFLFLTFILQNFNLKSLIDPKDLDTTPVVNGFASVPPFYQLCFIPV
Data set [2] is described as follows: Extent rates of formation of metabolic intermediate Cytochrome P-450 at compound concentration of 30 uM. It is filed as ADME. An outline of the steps:
(§1)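 Rabbit liver microsomes at 2 mg protein/mL with 0.1 mM EDTA, 37 °C, substrate 30 μM. Complex formation started with 0.4 mM NADPH and followed by dual-wavelength absorbance, 457 vs 500 nm. Initial rate is the initial slope, ΔA×10^4 per nmol P-450 per min. Extent is the plateau absorbance. Lag is the time from NADPH addition to first 457-nm chromophore. Triplicate or single runs.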

The nature of data set [3]: Initial rates of formation of metabolic intermediate Cytochrome P-450 at compound concentration of 7.5-180 uM. Format: ADME. An outline of the steps:
(§2)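 Rabbit liver microsomes at 2 mg protein/mL with 0.1 mM EDTA, 37 °C, NADPH-dependent. Substrate tested at several concentrations. ΔA457–500 nm followed against time. Rate is the initial slope per nmol P-450 per min; extent is the plateau absorbance. Runs disturbed by a transient 450-nm species were discarded.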

Data set [4] can be described thus: Extent rates of formation of metabolic intermediate Cytochrome P-450 at compound concentration of 7.5-180 uM. It is filed as ADME. An outline of the steps:
as §2

Data set [5] in a line: Lag time between the addition of compound (30 uM) and the first appearance of chromophore. It is filed as ADME. An outline of the steps:
as §1

The nature of data set [6]: Initial rates of formation of metabolic intermediate Cytochrome P-450 at compound concentration of 30 uM. It is filed as ADME. Summed up:
as §1

A short description of data set [7]: Initial rates of formation of metabolic intermediate Cytochrome P-450 with compound concentration of 300 uM. It is filed as ADME. Summed up: (§3)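 Cross-inhibition in NADPH-supplemented rabbit liver microsomes at 37 °C. Preincubation with amine at 30, 150 or 300 μM while 457-nm complex formation was monitored. Once it plateaued (6–8 min), racemic hydroxylamine was added at 300 μM. Initial rate and plateau extent were read from ΔA457–500 nm vs time, per nmol P-450.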

A short description of data set [8]: Extent rates of formation of metabolic intermediate Cytochrome P-450 at compound concentration of 7.5-120 uM. It is filed as ADME. Summed up: as §2
A short description of data set [9]: Initial rates of formation of metabolic intermediate Cytochrome P-450 with compound concentration of 150 uM. It is filed as ADME. An outline of the steps: as §3
Data set [10] in a line: Initial rates of formation of metabolic intermediate Cytochrome P-450 with compound concentration of 30 uM. Format: ADME. An outline of the steps: as §3
For data set [11], the target named is T1, Cytochrome P450 2C19. The experiment in a line: Apparent binding affinity constant of compound (1.8-60.0) for Cytochrome P450. It is filed as ADME, Oryctolagus cuniculus. The settings on record: read-out: Ks.
The nature of data set [12]: Initial rates of formation of metabolic intermediate Cytochrome P-450 at compound concentration of 7.5-120 uM. It is filed as ADME. Summed up: as §2

With `COc1cc(C[C@@H](C)NO)c(OC)cc1C`, the Kd in data set [1] was found to be 22 µM. In addition, the Rate in [2] is recorded as 124; in data set [3] it was 30; in [4], 23; in [6], 182. In [5], the Lag time was 0 s.

Turning to `COc1cc(C[C@H](C)N)c(OC)cc1C`, the Extent came to 29 in data set [2] and 0 in data set [8]. Also, the Rate in [7] was determined as 1.1; in data set [9] it was 1.5; in data set [10], 1.7; in data set [6] it was 3.1; in data set [12] it was 0. The same compound displayed a Lag time in [5] of 136 s. For the same compound, the Kd in data set [11] stood at 6 µM.
